Measured values pooled from the literature.
Protocols differ between the studies behind these lines.
LRRK2: Leucine-rich repeat serine/threonine-protein kinase 2 (LRRK2, Homo sapiens, UniProt Q5S007)
LRRK2 G2019S: Leucine-rich repeat serine/threonine-protein kinase 2 (LRRK2, Homo sapiens, UniProt Q5S007, G2019S)

| SMILES | target | effect on | mode | method | endpoint | value |
| --- | --- | --- | --- | --- | --- | --- |
| COc1cc(N2CCN(C)CC2)ccc1Nc1ncc2c(n1)N(C)c1ccccc1C(=O)N2C | LRRK2 | enzyme activity | inhibitor |  | IC50 | 29 nM |
| CN(C(=O)c1cnn2cccnc12)c1cc2c(cc1N1CCOCC1)C(=O)N(C[C@@H](F)C(C)(C)O)C2 | LRRK2 | target engagement in cells |  | BRET | EC50 | > 50000 nM |
| Cc1cnc(-c2ccc(-c3ccc(NC(=O)Nc4c(F)cc(F)cc4F)cc3F)c3c2C(=O)NC3)[nH]1 | LRRK2 | binding |  | competition with immobilised ligand | Kd | 260 nM |
| O=c1ccc2cc(O)c(O)cc2o1 | LRRK2 | enzyme activity | inhibitor | radiometric | IC50 | 1730 nM |
| CC(=O)NC1CCN(c2ncnc3[nH]cc(-c4cccc(Cl)c4)c23)CC1 | LRRK2 | enzyme activity in cells | inhibitor |  | IC50 | 1100 nM |
| CC(Cc1ccc(O)c(O)c1)C(C)Cc1ccc(O)c(O)c1 (stereo not drawn) | LRRK2 G2019S | enzyme activity | inhibitor | radiometric | IC50 | 210 nM |
| COc1cc(N2CCN(C)CC2)ccc1Nc1ncc2c(n1)N(C)c1ccccc1C(=O)N2 | LRRK2 | enzyme activity | inhibitor |  | IC50 | 70 nM |
| C[C@@H]1CN(c2cc(-c3nn(C)c4ccc(OC5(C)CC5)cc34)ncn2)C[C@H](C)O1 | LRRK2 | target engagement in cells |  | BRET | EC50 | > 50000 nM |
| O=C(/C=C/c1ccc(O)c(O)c1)O[C@H](Cc1ccc(O)c(O)c1)C(=O)O | LRRK2 G2019S | enzyme activity | inhibitor | radiometric | IC50 | 496 nM |
